≈ marks a conversion by molar mass, not a printed value.
Each compound was assayed on Enterobacter cloacae (assay: Minimum inhibitory concentration against Enterobacter cloacae (265A beta-lactamase containing)). Details: Enterobacter cloacae; read-out: MIC.
Type: functional
In short: (§1)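 Agar dilution: compounds diluted in 0.1 M phosphate buffer pH 7.0 and incorporated into Mueller-Hinton agar with 1% Bacto-Supplement C at 50 °C. Fresh overnight cultures diluted to about 1×10^4 cells/µL; 1 µL spotted on plates. Incubated overnight at 35 °C in ambient air. MIC taken as the lowest concentration preventing visible growth.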

| MIC | Compound |
| --- | --- |
| > 128 µg/mL | CCCS(=O)(=O)C1=C(C(=O)O)N2C(=O)[C@@H](NC(=O)/C(=N/OC)c3csc(N)n3)[C@H]2CC1 |
| > 128 µg/mL | CO/N=C(/C(=O)N[C@@H]1C(=O)N2C(C(=O)O)=C(S(=O)(=O)c3ccccc3)CC[C@H]12)c1csc(N)n1 |
| > 128 µg/mL | CO/N=C(/C(=O)N[C@@H]1C(=O)N2C(C(=O)O)=C(S(=O)(=O)c3c(C)noc3C)CC[C@H]12)c1csc(N)n1 |

What follows are compounds tested on Enterobacter cloacae (assay: Minimum inhibitory concentration against Enterobacter cloacae (EB5)). Details: Enterobacter cloacae; read-out: MIC.
Type: functional
In short: as §1

| MIC | Compound |
| --- | --- |
| 1 µg/mL (≈ 2.12 µM) | CCCS(=O)(=O)C1=C(C(=O)O)N2C(=O)[C@@H](NC(=O)/C(=N/OC)c3csc(N)n3)[C@H]2CC1 |
| 8 µg/mL (≈ 15.8 µM) | CO/N=C(/C(=O)N[C@@H]1C(=O)N2C(C(=O)O)=C(S(=O)(=O)c3ccccc3)CC[C@H]12)c1csc(N)n1 |
| 8 µg/mL (≈ 15.3 µM) | CO/N=C(/C(=O)N[C@@H]1C(=O)N2C(C(=O)O)=C(S(=O)(=O)c3c(C)noc3C)CC[C@H]12)c1csc(N)n1 |

Each compound was assayed on Escherichia coli (assay: Minimum inhibitory concentration against Escherichia coli (EC14)). Details: Escherichia coli; read-out: MIC.
Type: functional
In short: as §1

| MIC | Compound |
| --- | --- |
| 0.125 µg/mL (≈ 0.265 µM) | CCCS(=O)(=O)C1=C(C(=O)O)N2C(=O)[C@@H](NC(=O)/C(=N/OC)c3csc(N)n3)[C@H]2CC1 |
| 2 µg/mL (≈ 3.96 µM) | CO/N=C(/C(=O)N[C@@H]1C(=O)N2C(C(=O)O)=C(S(=O)(=O)c3ccccc3)CC[C@H]12)c1csc(N)n1 |
| 2 µg/mL (≈ 3.81 µM) | CO/N=C(/C(=O)N[C@@H]1C(=O)N2C(C(=O)O)=C(S(=O)(=O)c3c(C)noc3C)CC[C@H]12)c1csc(N)n1 |

What follows are compounds tested on Escherichia coli (assay: Minimum inhibitory concentration against Escherichia coli (TEM beta-lactamase containing)). Details: Escherichia coli; read-out: MIC.
Type: functional
In short: as §1

| MIC | Compound |
| --- | --- |
| 1 µg/mL (≈ 2.12 µM) | CCCS(=O)(=O)C1=C(C(=O)O)N2C(=O)[C@@H](NC(=O)/C(=N/OC)c3csc(N)n3)[C@H]2CC1 |
| 8 µg/mL (≈ 15.8 µM) | CO/N=C(/C(=O)N[C@@H]1C(=O)N2C(C(=O)O)=C(S(=O)(=O)c3ccccc3)CC[C@H]12)c1csc(N)n1 |
| 8 µg/mL (≈ 15.3 µM) | CO/N=C(/C(=O)N[C@@H]1C(=O)N2C(C(=O)O)=C(S(=O)(=O)c3c(C)noc3C)CC[C@H]12)c1csc(N)n1 |

The compounds below were run on Haemophilus influenzae (assay: Minimum inhibitory concentration against Haemophilus influenzae (C.L.)). Details: Haemophilus influenzae; read-out: MIC.
Type: functional
In short: as §1

| MIC | Compound |
| --- | --- |
| 0.25 µg/mL (≈ 0.53 µM) | CCCS(=O)(=O)C1=C(C(=O)O)N2C(=O)[C@@H](NC(=O)/C(=N/OC)c3csc(N)n3)[C@H]2CC1 |
| 0.25 µg/mL (≈ 0.495 µM) | CO/N=C(/C(=O)N[C@@H]1C(=O)N2C(C(=O)O)=C(S(=O)(=O)c3ccccc3)CC[C@H]12)c1csc(N)n1 |
| 0.25 µg/mL (≈ 0.477 µM) | CO/N=C(/C(=O)N[C@@H]1C(=O)N2C(C(=O)O)=C(S(=O)(=O)c3c(C)noc3C)CC[C@H]12)c1csc(N)n1 |

These compounds were tested on Klebsiella (assay: Minimum inhibitory concentration against Klebsiella (KAE beta-lactamase containing)). Details: Klebsiella; read-out: MIC.
Type: functional
In short: as §1

| MIC | Compound |
| --- | --- |
| > 128 µg/mL | CCCS(=O)(=O)C1=C(C(=O)O)N2C(=O)[C@@H](NC(=O)/C(=N/OC)c3csc(N)n3)[C@H]2CC1 |
| > 128 µg/mL | CO/N=C(/C(=O)N[C@@H]1C(=O)N2C(C(=O)O)=C(S(=O)(=O)c3ccccc3)CC[C@H]12)c1csc(N)n1 |
| > 128 µg/mL | CO/N=C(/C(=O)N[C@@H]1C(=O)N2C(C(=O)O)=C(S(=O)(=O)c3c(C)noc3C)CC[C@H]12)c1csc(N)n1 |

What follows are compounds tested on Klebsiella (assay: Minimum inhibitory concentration against Klebsiella (X26)). Details: Klebsiella; read-out: MIC.
Type: functional
In short: as §1

| MIC | Compound |
| --- | --- |
| 0.125 µg/mL (≈ 0.265 µM) | CCCS(=O)(=O)C1=C(C(=O)O)N2C(=O)[C@@H](NC(=O)/C(=N/OC)c3csc(N)n3)[C@H]2CC1 |
| 1 µg/mL (≈ 1.98 µM) | CO/N=C(/C(=O)N[C@@H]1C(=O)N2C(C(=O)O)=C(S(=O)(=O)c3ccccc3)CC[C@H]12)c1csc(N)n1 |
| 1 µg/mL (≈ 1.91 µM) | CO/N=C(/C(=O)N[C@@H]1C(=O)N2C(C(=O)O)=C(S(=O)(=O)c3c(C)noc3C)CC[C@H]12)c1csc(N)n1 |

The compounds below were run on Morganella morganii (assay: Minimum inhibitory concentration against Proteus morganii (PR 15)). Details: Morganella morganii; read-out: MIC.
Type: functional
In short: as §1

| MIC | Compound |
| --- | --- |
| 2 µg/mL (≈ 4.24 µM) | CCCS(=O)(=O)C1=C(C(=O)O)N2C(=O)[C@@H](NC(=O)/C(=N/OC)c3csc(N)n3)[C@H]2CC1 |
| > 128 µg/mL | CO/N=C(/C(=O)N[C@@H]1C(=O)N2C(C(=O)O)=C(S(=O)(=O)c3ccccc3)CC[C@H]12)c1csc(N)n1 |
| 2 µg/mL (≈ 3.81 µM) | CO/N=C(/C(=O)N[C@@H]1C(=O)N2C(C(=O)O)=C(S(=O)(=O)c3c(C)noc3C)CC[C@H]12)c1csc(N)n1 |

The compounds below were run on Pseudomonas aeruginosa (assay: Minimum inhibitory concentration against Pseudomonas aeruginosa (X528)). Details: Pseudomonas aeruginosa; read-out: MIC.
Type: functional
In short: as §1

| MIC | Compound |
| --- | --- |
| > 128 µg/mL | CCCS(=O)(=O)C1=C(C(=O)O)N2C(=O)[C@@H](NC(=O)/C(=N/OC)c3csc(N)n3)[C@H]2CC1 |
| > 128 µg/mL | CO/N=C(/C(=O)N[C@@H]1C(=O)N2C(C(=O)O)=C(S(=O)(=O)c3ccccc3)CC[C@H]12)c1csc(N)n1 |
| > 128 µg/mL | CO/N=C(/C(=O)N[C@@H]1C(=O)N2C(C(=O)O)=C(S(=O)(=O)c3c(C)noc3C)CC[C@H]12)c1csc(N)n1 |

Each compound was assayed on Providencia rettgeri (assay: Minimum inhibitory concentration against Proteus rettgeri (C24)). Details: Providencia rettgeri; read-out: MIC.
Type: functional
In short: as §1

| MIC | Compound |
| --- | --- |
| 4 µg/mL (≈ 8.48 µM) | CCCS(=O)(=O)C1=C(C(=O)O)N2C(=O)[C@@H](NC(=O)/C(=N/OC)c3csc(N)n3)[C@H]2CC1 |
| 1 µg/mL (≈ 1.98 µM) | CO/N=C(/C(=O)N[C@@H]1C(=O)N2C(C(=O)O)=C(S(=O)(=O)c3ccccc3)CC[C@H]12)c1csc(N)n1 |
| 16 µg/mL (≈ 30.5 µM) | CO/N=C(/C(=O)N[C@@H]1C(=O)N2C(C(=O)O)=C(S(=O)(=O)c3c(C)noc3C)CC[C@H]12)c1csc(N)n1 |

The compounds below were run on Salmonella (assay: Minimum inhibitory concentration against Salmonella (X514)). Details: Salmonella; read-out: MIC.
Type: functional
In short: as §1

| MIC | Compound |
| --- | --- |
| 0.125 µg/mL (≈ 0.265 µM) | CCCS(=O)(=O)C1=C(C(=O)O)N2C(=O)[C@@H](NC(=O)/C(=N/OC)c3csc(N)n3)[C@H]2CC1 |
| 0.25 µg/mL (≈ 0.495 µM) | CO/N=C(/C(=O)N[C@@H]1C(=O)N2C(C(=O)O)=C(S(=O)(=O)c3ccccc3)CC[C@H]12)c1csc(N)n1 |
| 4 µg/mL (≈ 7.63 µM) | CO/N=C(/C(=O)N[C@@H]1C(=O)N2C(C(=O)O)=C(S(=O)(=O)c3c(C)noc3C)CC[C@H]12)c1csc(N)n1 |

Each compound was assayed on Staphylococcus epidermidis (assay: Minimum inhibitory concentration against Staphylococcus epidermidis (222)). Details: Staphylococcus epidermidis; read-out: MIC.
Type: functional
In short: as §1

| MIC | Compound |
| --- | --- |
| 8 µg/mL (≈ 17 µM) | CCCS(=O)(=O)C1=C(C(=O)O)N2C(=O)[C@@H](NC(=O)/C(=N/OC)c3csc(N)n3)[C@H]2CC1 |
| 16 µg/mL (≈ 31.6 µM) | CO/N=C(/C(=O)N[C@@H]1C(=O)N2C(C(=O)O)=C(S(=O)(=O)c3ccccc3)CC[C@H]12)c1csc(N)n1 |
| 8 µg/mL (≈ 15.3 µM) | CO/N=C(/C(=O)N[C@@H]1C(=O)N2C(C(=O)O)=C(S(=O)(=O)c3c(C)noc3C)CC[C@H]12)c1csc(N)n1 |

What follows are compounds tested on Streptococcus pyogenes (assay: Minimum inhibitory concentration against Streptococcus pyogenes (C203)). Details: Streptococcus pyogenes; read-out: MIC.
Type: functional
In short: as §1

| MIC | Compound |
| --- | --- |
| 0.03 µg/mL (≈ 0.0636 µM) | CCCS(=O)(=O)C1=C(C(=O)O)N2C(=O)[C@@H](NC(=O)/C(=N/OC)c3csc(N)n3)[C@H]2CC1 |
| 1 µg/mL (≈ 1.98 µM) | CO/N=C(/C(=O)N[C@@H]1C(=O)N2C(C(=O)O)=C(S(=O)(=O)c3ccccc3)CC[C@H]12)c1csc(N)n1 |
| 0.03 µg/mL (≈ 0.0572 µM) | CO/N=C(/C(=O)N[C@@H]1C(=O)N2C(C(=O)O)=C(S(=O)(=O)c3c(C)noc3C)CC[C@H]12)c1csc(N)n1 |

The compounds below were run on Streptococcus pneumoniae (assay: Minimum inhibitory concentration against Streptococcus pneumoniae (PARK)). Details: Streptococcus pneumoniae; read-out: MIC.
Type: functional
In short: as §1

| MIC | Compound |
| --- | --- |
| 0.03 µg/mL (≈ 0.0636 µM) | CCCS(=O)(=O)C1=C(C(=O)O)N2C(=O)[C@@H](NC(=O)/C(=N/OC)c3csc(N)n3)[C@H]2CC1 |
| 0.06 µg/mL (≈ 0.119 µM) | CO/N=C(/C(=O)N[C@@H]1C(=O)N2C(C(=O)O)=C(S(=O)(=O)c3ccccc3)CC[C@H]12)c1csc(N)n1 |
| 0.03 µg/mL (≈ 0.0572 µM) | CO/N=C(/C(=O)N[C@@H]1C(=O)N2C(C(=O)O)=C(S(=O)(=O)c3c(C)noc3C)CC[C@H]12)c1csc(N)n1 |

These compounds were tested on Staphylococcus aureus (assay: Minimum inhibitory concentration against Staphylococcus aureus (X1.1)). Details: Staphylococcus aureus; read-out: MIC.
Type: functional
In short: as §1

| MIC | Compound |
| --- | --- |
| 8 µg/mL (≈ 17 µM) | CCCS(=O)(=O)C1=C(C(=O)O)N2C(=O)[C@@H](NC(=O)/C(=N/OC)c3csc(N)n3)[C@H]2CC1 |
| 8 µg/mL (≈ 15.8 µM) | CO/N=C(/C(=O)N[C@@H]1C(=O)N2C(C(=O)O)=C(S(=O)(=O)c3ccccc3)CC[C@H]12)c1csc(N)n1 |
| 4 µg/mL (≈ 7.63 µM) | CO/N=C(/C(=O)N[C@@H]1C(=O)N2C(C(=O)O)=C(S(=O)(=O)c3c(C)noc3C)CC[C@H]12)c1csc(N)n1 |

— ChEMBL document CHEMBL1124364, “3-Sulfonyl-1-carba-1-dethiacephems” (1989)
